One data set deals with MC-38. Put plainly: Antitumour activity against mouse MC38 cells allografted in C57Bl/6 mouse assessed as reduction in tumour growth at 3.75 mg/kg, po dosed every 3 days on and 4 days off treatment regime and cotreated with anti-PD1 at 10 mg/kg, ip every 4 days for 3 doses by digital caliper analysis. The class given is functional, organism-based. The method in brief:
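MC38 cells (0.1 mL at 1 × 10^7 cells/mL) were implanted subcutaneously in the right flank of C57/BL6 mice. Randomization was at about 100 mm3, typically day 5. Oral dosing ran 3 days on, 4 days off, over 28 days. Anti-PD-1 was given at 10 mg/kg IP every 4 days for three doses, with isotype MOPC-21 IgG1 as control on the same schedule.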

The nature of data set [1]: Cardiovascular toxicity in rat 1 mg/kg, po dosed every 3 days on and 4 days off treatment regime for 1 month. Format: organism-based. Particulars: in vivo.

Active and inactive are the calls of the source. The calls are words filed in the database; no cut-off is given here.

Turning to `N#Cc1cnc2ccc(-c3c(-c4ccc(F)c(Cl)c4)ncn3CCO)nn12`, in the data set on MC-38, the inhibition result was “Active”. Also, in data set [1], the Activity result is reported as “Non-Toxic”.
